These results are taken from ChEMBL document CHEMBL4033629, “Synthesis, biological evaluation and molecular modeling of 2-Hydroxyisoquinoline-1,3-dione analogues as inhibitors of HIV reverse transcriptase associated ribonuclease H and polymerase” (Eur J Med Chem, 2017).

Active and inactive are the calls of the source. The calls are words filed in the database; no cut-off is given here. Bounds are passed on as bounds.

What is called IC50 is the midpoint of a concentration-inhibition curve. Read a high IC50 as weaker potency in that assay.

Experiment [1] in a line: Inhibition of full length HIV reverse transcriptase polymerase activity. Further details: species or system Human immunodeficiency virus. The method in brief:
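RT was pre-incubated with primer-template duplex before compound was tested. The IC50 is the concentration giving 50% inhibition. It is reported as mean ± SD from three independent experiments for some analogues, and as the mean of two independent experiments for others.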

Experiment [2] can be described thus: Inhibition of full length HIV RT-RNase H activity using 18-nucleotide 3'-fluorescein-labeled RNA/5'-dabsyl-labeled DNA hybrid as substrate. Further details: species or system Human immunodeficiency virus. The method in brief:
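Duplex substrate reports random internal RNA cleavage. A known RNase H inhibitor served as positive control. IC50 is the concentration giving 50% inhibition, reported as the mean of two or three independent experiments.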

Experiment [3] concerns Human immunodeficiency virus 1. Nature of the experiment: Antiviral activity against HIV1 3B infected in human CEM-SS cells assessed as inhibition of viral-induced cytopathic effect at 10 uM by colorimetric method. The experiment is classed as functional, cell-based. The method in brief:
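CEM-SS cells were mixed with HIV-1 IIIB and test compound at 10 µM and incubated 6 days. Virus was pre-titered so that virus control wells lost 70 to 95% of cell viability. Each plate had cell-only, virus, compound toxicity and compound colorimetric control wells. Protection from virus-induced cytopathic effect was read colorimetrically.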
Background: Damage to the host cells serves as the signal in cytopathic effect assays.

`O=C1Cc2c(Cc3ccc(Br)cc3)cccc2C(=O)N1O`: the concentration for half-maximal inhibition (IC50) in experiment [1] came out at 1.4 µM; in experiment [2], 0.6 µM. The outcome in experiment [3] was inactive.

`COc1cc2c(cc1-c1ccc(F)cc1F)CC(=O)N(O)C2=O`: the IC50 stood at 2.9 µM in experiment [1] and 1.6 µM in experiment [2]. In addition, in experiment [3], the result was inactive.

As to `O=C1Cc2ccc(-c3ccc(F)c(F)c3)cc2C(=O)N1O`, the figures for the IC50 in experiment [1] and in experiment [2] were 2.8 µM and 2 µM, respectively. Moreover, the outcome in experiment [3] was inactive.

`O=C1Cc2c(cccc2-c2ccccc2)C(=O)N1O`: the concentration for half-maximal inhibition (IC50) in experiment [1] is over 25 µM; in experiment [2], 1.4 µM. Also, in experiment [3], the result was inactive.

As for `O=C1Cc2cc(-c3ccc(F)c(F)c3)ccc2C(=O)N1O`, the IC50 in experiment [1] came out at 2.1 µM; in experiment [2] it was 1.3 µM. The outcome in experiment [3] was inactive.

With `O=C1Cc2ccc(-c3cccs3)cc2C(=O)N1O`, the 50% inhibitory concentration (IC50) in experiment [1] was 2.5 µM; in experiment [2], 1.7 µM. The result in experiment [3] was inactive.

In the case of `O=C1Cc2cc(-c3ccoc3)ccc2C(=O)N1O`, the IC50 turned out to be 2 µM in experiment [1] and 1.4 µM in experiment [2]. The result in experiment [3] was inactive.

On to `O=C(Nc1ccc2c(c1)CC(=O)N(O)C2=O)c1ccccc1`, for which the figures for the 50% inhibitory concentration (IC50) in experiment [1] and in experiment [2] were 0.4 µM and 0.2 µM, respectively. Moreover, the outcome in experiment [3] was inactive.

On to `O=C1Cc2c(Cc3ccc(C(F)(F)F)cc3)cccc2C(=O)N1O`, for which the figures for the half-inhibitory concentration (IC50) in experiment [1] and in experiment [2] were 7.4 µM and 0.83 µM, respectively. Further, in experiment [3], the result was inactive.

Take `COc1cc2c(cc1-c1ccccc1)CC(=O)N(O)C2=O`: the results for the IC50 in experiment [1] and in experiment [2] were 8.1 µM and 1.3 µM, respectively. Further, the outcome in experiment [3] was inactive.

Turning to `O=C1Cc2c(cccc2-c2ccc(F)cc2F)C(=O)N1O`, the IC50 in experiment [1] was 25 µM; in experiment [2], 1.5 µM. Moreover, the result in experiment [3] was inactive.

For the molecule `O=C(Nc1ccc2c(c1)CC(=O)N(O)C2=O)c1ccc(F)cc1`, the IC50 amounted to 0.8 µM in experiment [1] and 0.2 µM in experiment [2]. Also, the result in experiment [3] was inactive.

With `O=C1Cc2cc(-c3ccc4c(c3)OCO4)ccc2C(=O)N1O`, the half-inhibitory concentration (IC50) stood at 1.7 µM in experiment [1] and 1.2 µM in experiment [2]. Also, the outcome in experiment [3] was inactive.

As to `O=C1Cc2cc(-c3ccco3)ccc2C(=O)N1O`, the IC50 in experiment [1] was found to be 1.5 µM; in experiment [2], 1.1 µM. The outcome in experiment [3] was inactive.

Turning to `COc1cc2c(cc1-c1ccc(F)cc1)CC(=O)N(O)C2=O`, the values for the IC50 in experiment [1] and in experiment [2] were 3.7 µM and 1.4 µM, respectively. Also, the result in experiment [3] was inactive.

As to `COc1cc2c(cc1-c1ccco1)CC(=O)N(O)C2=O`, the IC50 was 6.2 µM in experiment [1] and 1.6 µM in experiment [2]. The outcome in experiment [3] was inactive.

As for `O=C1Cc2cc(-c3cccs3)ccc2C(=O)N1O`, the half-maximal inhibitory concentration (IC50) in experiment [1] and in experiment [2] was 1.7 µM each time. Besides, the outcome in experiment [3] was inactive.

On to `O=C1Cc2ccc(-c3ccco3)cc2C(=O)N1O`, for which the IC50 in experiment [1] came to 1.3 µM; in experiment [2], 1.2 µM. Also, in experiment [3], the outcome was inactive.

For `O=C1Cc2ccc(I)cc2C(=O)N1O`, the half-maximal inhibitory concentration (IC50) worked out at 1.9 µM in experiment [1] and 1.4 µM in experiment [2]. In experiment [3], the outcome was inactive.

In the case of `O=C(Cc1ccccc1)Nc1ccc2c(c1)CC(=O)N(O)C2=O`, the 50% inhibitory concentration (IC50) worked out at 1.4 µM in experiment [1] and 0.2 µM in experiment [2]. In experiment [3], the outcome was inactive.

In the case of `O=C1Cc2ccc(-c3cc4ccccc4o3)cc2C(=O)N1O`, the IC50 came to 1.6 µM in experiment [1] and 0.9 µM in experiment [2]. The result in experiment [3] was inactive.

On to `O=C1Cc2cc(-c3csc4ccccc34)ccc2C(=O)N1O`, for which the IC50 was found to be 1.3 µM in experiment [1] and 1.1 µM in experiment [2]. Moreover, the result in experiment [3] was inactive.

As for `O=C1Cc2c(cccc2-c2ccco2)C(=O)N1O`, the figures for the IC50 in experiment [1] and in experiment [2] were 2.1 µM and 2 µM, respectively. Further, the result in experiment [3] was inactive.

For the molecule `O=C1Cc2cc(-c3cc4ccccc4o3)ccc2C(=O)N1O`, the concentration for half-maximal inhibition (IC50) in experiment [1] is 1.5 µM; in experiment [2], 1.1 µM. In addition, the outcome in experiment [3] was inactive.

Regarding `Cc1ccc(Cc2cccc3c2CC(=O)N(O)C3=O)cc1`, the 50% inhibitory concentration (IC50) in experiment [1] was found to be 8 µM; in experiment [2], 1 µM. Further, in experiment [3], the result was inactive.

As to `O=C1Cc2cc(-c3cccc4c3sc3ccccc34)ccc2C(=O)N1O`, the IC50 was 1.6 µM in experiment [1] and 1.8 µM in experiment [2]. Further, the outcome in experiment [3] was inactive.

On to `O=C(Cc1ccc(F)cc1)Nc1ccc2c(c1)CC(=O)N(O)C2=O`, for which the IC50 in experiment [1] stood at 1.7 µM; in experiment [2], 0.3 µM. In addition, the result in experiment [3] was inactive.

Regarding `O=C1Cc2c(Cc3ccc(F)cc3F)cccc2C(=O)N1O`, the IC50 turned out to be 9.3 µM in experiment [1] and 0.82 µM in experiment [2]. Moreover, the result in experiment [3] was inactive.
